Bioassay records deposited in PubChem BioAssay by Sanford-Burnham Center for Chemical Genomics.
CXCR6 inh = CXCR6 receptor inhibitors, primary screen, cell-based, beta-arrestin, luminescence, CHO-K1 PathHunter, 1536-well | C-X-C chemokine receptor type 6 (Homo sapiens), O00574 | inhibition, % at 20 µM | 0.36% of 360,000 active; in the data active = inhibition above about 34%, passing the limit was not always enough;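 note: antagonist mode with CXCL16 agonist at 10 nM final; 0% = 10 nM CXCL16 with DMSO and 100% = unstimulated wells without agonist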
Target sequence (O00574 whole entry, looked up): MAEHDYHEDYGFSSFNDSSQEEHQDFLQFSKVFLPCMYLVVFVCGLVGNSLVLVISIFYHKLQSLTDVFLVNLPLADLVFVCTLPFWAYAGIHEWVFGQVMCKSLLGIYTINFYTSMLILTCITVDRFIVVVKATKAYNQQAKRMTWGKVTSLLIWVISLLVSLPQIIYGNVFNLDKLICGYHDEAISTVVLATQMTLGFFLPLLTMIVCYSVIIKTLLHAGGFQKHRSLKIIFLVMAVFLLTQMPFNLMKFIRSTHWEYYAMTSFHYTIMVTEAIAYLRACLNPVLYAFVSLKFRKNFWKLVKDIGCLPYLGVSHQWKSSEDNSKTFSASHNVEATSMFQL
APJ agonist = agonists of human apelin receptor APJ, primary screen, CHO-K1 cells, PathHunter beta-arrestin, luminescence | P35414 | 0% DMSO wells, 100% apelin | activation, % at 20 µM | 0.11% of 330,000 active;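 active = activation more than six SD over the plate average, tested at 20 µM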;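 note: 0% = DMSO alone and 100% = apelin-13 at 10 nM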
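Test system – PathHunter CHO-K1 APJ (AGTRL-1) beta-arrestin reporter cells · Input – 1000 cells/well · Compound – single test compound dose, 20 µM final, 1% DMSO · Times – compound stimulation 90 min at 25 °C, detection 60 min · Technique – beta-gal luminescence · Read-out basis – APJ–arrestin association signal · Control set – negative DMSO alone, positive Apelin-13 at 10 nM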
EBI2 antag = EBI2 receptor antagonists, beta-arrestin recruitment, primary screen, cell-based, luminescence, 7a,25-OHC stimulation, uHTS. G-protein coupled receptor 183 (Homo sapiens), P32249. 7a,25-OHC stimulated. inhibition, % at 5 µM. 0.81% of 360,000 active; in the data active = inhibition above about 38%;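 note: enzyme fragment complementation signal reports receptor beta-arrestin coupling in cells; 0% = agonist plus DMSO wells and 100% = wells without agonist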
CCR6 antagonist = CCR6 receptor antagonists, primary screen, cell-based, CHO-K1, luminescence, beta-arrestin, uHTS. inhibition, % at 20 µM. 0.49% of 340,000 active. CHO-K1 CCR6 PathHunter beta-arrestin, CCL20-stimulated;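 active = compounds whose inhibition of the agonist-driven luminescence signal at 20 µM reaches about 50%, limit read from the data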;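 note: cells stimulated with CCL20 at 14 nM final; plate controls were DMSO with CCL20 for no effect and DMSO without agonist for full effect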
APJ antagonist = antagonists of human apelin receptor APJ, primary screen, CHO-K1 cells, beta-arrestin complementation, luminescence | P35414 | inhibition, % at 20 µM | 0.32% of 330,000 active;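 active = inhibition above about 40% at 20 µM, limit read from the data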;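 note: cells challenged with 10 nM apelin-13 agonist together with compound; plate controls were apelin-13 plus DMSO wells for no effect and DMSO wells lacking apelin-13 for full effect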
* marks the source's active call; other numbers are inactive results; . = no result shown. Only some compounds are listed: those with a hit (about 1.5% of all), similar ones and a draw of the others.

SMILES	CXCR6 inh	APJ agonist	EBI2 antag	CCR6 antagonist	APJ antagonist
O=C(Nc1ccc(S(=O)(=O)Nc2ncccn2)cc1)c1ccc2ncsc2c1	5	-2	15	2	-3
CC(C)C[C@H]1C(=O)N2CCC[C@H]2[C@]2(O)O[C@](NC(=O)[C@@H]3C=C4c5cccc6[nH]c(Br)c(c56)CC4N(C)C3)(C(C)C)C(=O)N12 (some centres undefined)	4	5	89*	11	0
O=c1[nH]c(-c2ccccn2)nc2sc(-c3ccccc3)cc12	25	.	87*	36	.
COc1ccc(/C=C2/C(=O)ON=C2C)cc1Cl	-6	-1	-6	-8	3
S=C1NCCc2ccccc2C1c1ccccc1 (centres undefined)	12	-5	-1	31	19
CCCn1c(SC(C)C(=O)NCC2CCCO2)nc2sc3c(c2c1=O)CCC3 (centres undefined)	2	-6	-5	16	14
Cc1ccc(S(=O)(=O)Nc2ccccc2F)cc1C(=O)NCc1ccco1	4	-1	-20	5	3
CCN(CC)c1ccc(C(=C2C=CC(=[N+](CC)CC)C=C2)c2ccccc2)cc1	103*	.	32	117*	.
COc1cc(/C=C/C(=O)c2ccc([N+](=O)[O-])o2)ccc1O	15	2	-24	75*	-54
COc1ccc(C(C[N+](=O)[O-])C2(c3ccc(OC)c(OC)c3)C(=O)c3ccccc3C2=O)cc1 (centres undefined)	29	.	-22	59*	.
Nc1o[nH]c(=O)c1C1CCCCC1	-1	.	6	-9	.
CC1CCN(S(=O)(=O)c2ccc(NC(=S)NC(=O)c3ccc(Cl)cc3)cc2)CC1	14	-5	16	55*	32
COc1ccc(C(=O)/C=C/C(=O)N(CC(=O)NCCC(C)C)Cc2cccs2)c(O)c1	21	.	11	85*	.
Oc1ccc(CN2CCN(c3ccccc3)CC2)c2cccnc12	8	-3	60*	-1	-19
CC1(C(=O)NS(=O)(=O)c2cccs2)CCN1C(=O)Cc1ccccc1 (centres undefined)	0	.	-5	.	.
S=C(Nc1ccccc1)Nc1ccccn1	5	.	-2	.	.
COc1ccc(NC(=O)COC(=O)CCc2nc3ccccc3c(=O)[nH]2)cc1Cl	-4	-4	5	7	-6
Cc1cccc(Cn2c(=O)n(Cc3ccco3)c(=O)c3ccccc32)c1	14	-2	61*	33	14
Cn1c(SC2CCCCC2=O)nnc1-c1ccccc1F (centres undefined)	4	1	4	5	10
N#CC(=C1C=C(Br)C(=NO)C=C1Cl)c1cccc2ccccc12	40*	.	10	.	.
O=C(N/N=C\c1cn(-c2ccccc2)nc1-c1ccccc1)c1ccc(Br)o1	8	0	7	3	-4
N=C1C=CC(=C(c2ccc(N)cc2)c2ccc(N)cc2)C=C1	39	.	15	51*	.
COc1cc(OC)cc(C(=O)NNC(=O)CCNS(=O)(=O)c2ccc(Br)cc2)c1	2	1	-6	12	-12
COc1cc(-c2nnc(SCc3ccccc3Cl)o2)cc(OC)c1OC	5	-3	36	18	28
CC(=NNC(=S)N1CCCCCC1)c1cccc2cccnc12	36	.	-9	91*	.
SMILES	CXCR6 inh	APJ agonist	EBI2 antag	CCR6 antagonist	APJ antagonist
O=CN/C=C/c1cccc(O)c1	-4	.	8	-1	.
COC(=O)[C@@H]1[C@@H](C#N)C2(c3ccccc3-c3ccccc32)N(c2ccc(Cl)cc2)N1C#N	52*	1	17	47	7
Cc1ccn2c(Nc3ccccc3)c(-c3ccccn3)nc2c1	29	-7	-6	26	49*
CCOC(=O)c1[nH]c(C)c(C(=O)OCCN2C(=O)c3ccccc3C2=O)c1C	3	1	5	4	2
CCOC(=S)SCC(=O)Nc1nc(-c2ccc(Br)cc2)cs1	2	-3	69*	-25	18
NC(=O)C1CCN(c2nc(-c3ccccc3-c3ccccc3)cs2)CC1	-3	0	6	8	5
N#Cc1ccc(Nc2nc(-c3ccc(O)cc3O)cs2)cc1C(F)(F)F	-23	6	56*	4	3
Cc1c(N=NC2=C(O)CC(C)(C)CC2=O)c(=O)n(-c2ccccc2)n1C	61*	-4	-3	.	16
COC(CNC(=O)c1cc(C(=O)c2c(-c3c(Cl)cccc3Cl)noc2C)c[nH]1)OC	71*	3	5	23	-6
NS(=O)(=O)c1ccc(Oc2ccc(S(N)(=O)=O)cc2)cc1	4	1	-5	0	0
O=C(COc1ccc(-c2nnc(N3CCCCC3)c3ccccc23)cc1)N1CCCCC1	-5	0	-12	14	3
CC(=NNc1nc2ccccc2o1)c1ncccn1	-7	.	55*	1	.
O=S1(=O)C=C(Sc2nc3cc(Cl)ccc3o2)c2ccccc21	56*	-6	14	74*	24
CNc1ccc(/C=C(\C#N)c2ccccn2)cc1[N+](=O)[O-]	6	-3	5	9	3
CCOC(=O)c1c(NC(N)=O)sc(C)c1C	-1	-3	-6	-8	-6
N#Cc1ccc(OCC(=O)N2CCN(c3ccc(C(F)(F)F)cn3)CC2)cc1	-14	1	59*	-7	-5
Cc1ccccc1CS(=O)(=O)c1nnc([C@H](CC(C)C)NC(=O)OC(C)(C)C)o1	27	-1	13	53*	31
Cc1ccc(C(=O)C(C)OC(=O)CCN=C2NS(=O)(=O)c3ccccc32)cc1 (centres undefined)	-3	-4	-3	6	5
Cc1ccc(C(=O)C=Cc2cccc(C)c2)cc1	7	.	25	27	.
CCN(CC)C(=O)Cn1cnc2sc(C)c(S(=O)(=O)N3CCC(C)CC3)c2c1=O	1	-4	-2	5	-2
O=[N+]([O-])c1c(Nc2ccccc2O)cc(Cl)c2nonc12	107*	-5	61*	106*	93*
Cn1nnnc1N=N/C(=N/Nc1ccccc1)c1ccccc1	44*	-7	-4	87*	37
O=c1[nH]c2cc3c(cc2cc1CN(CCO)S(=O)(=O)c1ccccc1)OCCO3	6	-2	-1	5	0
CCOC(=O)c1ccc(N=c2sc(C(=O)OC)cc(=O)n2Cc2ccco2)cc1	6	3	58*	9	10
O=C(Cn1cccc1C(=O)c1ccccc1)NCCc1ccccc1	1	-4	7	12	14
